Assay [1] relates to CD4^+ T cells from PBLs of melanoma patients. In words: In vitro sensitization of PBLs with peptide and intracellular cytokine staining. The conditions noted are these: for patients with peptide-specific spontaneous CD4^+ T cells: 16 patients with stage IV LAGE-1^+/NY-ESO-1^+ melanoma, ICS after 10–12 d IVS; for Th1/Th2 Spontaneous Response Test by ICS, response type / Number of IFN-γ–producing CD4^+ T cells / number of IL-5–producing CD4^+ T cells: PBLs, 10–12 d IVS with the peptide, ICS; for Number of IFN-γ–producing CD4^+ T cells / number of IL-5–producing CD4^+ T cells: background subtracted. In kind it is cell-based, human.

In assay [2] the test system is Serum NY-ESO-1– and LAGE-1b–specific Abs. In words: ELISA of patient sera on plates coated with peptide or protein. The conditions noted are these: among the 16 patients with NY-ESO-1^+/LAGE-1^+ tumors. The assay is classed as binding, human. The gist of the method:
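Plates coated overnight at 4°C with recombinant NY-ESO-1 protein or 18-aa overlapping LAGE-1b peptides (P132–P210), 1 µg/ml in 15 mM Na₂CO₃/30 mM NaHCO₃ pH 9.6 with 0.02% NaN₃. Blocked overnight at 4°C with PBS/2% BSA. Patient sera (NY-ESO-1⁺/LAGE-1⁺ or negative tumors) in PBS/2% BSA, 4-fold dilution series, 2 h RT. Goat anti-human IgG-AP 1 h RT. Phosphatase substrate 25 min RT, read immediately.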

Assay [3] deals with LAGE-1–specific CD4^+ T cell clones. In words: IFN-γ ELISPOT, CD4+ T cell clones with peptide-pulsed L.DR cells. The assay is classed as cell-based, human. The settings on record: 48-h IFN-γ ELISPOT.
Setting [4] is: irrelevant control peptide (1 µg/ml), all healthy donors and patients, 6 h ICS.

In the case of “LAGE-1_97–114: 18-aa overlapping synthetic peptide, LAGE-1 positions 97–114; immunodominant epitope (SSPMEAELVRRILSRDAA; UniProt O75638 97-114, looked up, fragment)”, the “patients with peptide-specific spontaneous CD4^+ T cells” value in assay [1] was 7 out of 16. In addition, the “Th1/Th2 Spontaneous Response Test by ICS, response type” value (“Th1/Th2 Spontaneous Response Test” for short) is on record as “Th2 (0, 100)” in assay [1] (patient MP2); “Th1 (101, 18)” in assay [1] (patient MP4); “Th1 (110, 20)” in assay [1] (patient MP6); “Th2 (0, 435)” in assay [1] (patient MP7); “Th1/Th2 (83, 193)” in assay [1] (patient MP9); “Th1/Th2 (60, 530)” in assay [1] (patient MP15). In addition, the “Th1/Th2 Spontaneous Response Test” value in assay [1] (patient MP16) is recorded as “Th1 (170, 0)”. Moreover, the “Number of IFN-γ–producing CD4^+ T cells” value in assay [1] (patient MP2) is recorded as 0 per 10^5 CD4^+ T cells; in assay [1] (patient MP4), 101 per 10^5 CD4^+ T cells; in assay [1] (patient MP6) it was 110 per 10^5 CD4^+ T cells; in assay [1] (patient MP7), 0 per 10^5 CD4^+ T cells; in assay [1] (patient MP9), 83 per 10^5 CD4^+ T cells; in assay [1] (patient MP15) it was 60 per 10^5 CD4^+ T cells. In addition, the “Number of IFN-γ–producing CD4^+ T cells” value in assay [1] (patient MP16) is listed as 170 per 10^5 CD4^+ T cells. Besides, the “number of IL-5–producing CD4^+ T cells” value came to 100 per 10^5 CD4^+ T cells in assay [1] (patient MP2); 18 per 10^5 CD4^+ T cells in assay [1] (patient MP4); 20 per 10^5 CD4^+ T cells in assay [1] (patient MP6); 435 per 10^5 CD4^+ T cells in assay [1] (patient MP7); 193 per 10^5 CD4^+ T cells in assay [1] (patient MP9); 530 per 10^5 CD4^+ T cells in assay [1] (patient MP15). Further, in assay [1] (patient MP16), the “number of IL-5–producing CD4^+ T cells” value was 0 per 10^5 CD4^+ T cells.

As for “LAGE-1b167–184: 18-aa overlapping synthetic peptide, LAGE-1b positions 167–184 (DLRTPKHKVSEQRPGTPG; LAGE-1b; UniProt O75638 167-184, looked up, fragment)”, in assay [2], the “number of patients with high titers of LAGE-1b Abs recognizing the peptide” value is on record as 4.

Regarding “LAGE-1_104–121: 18-aa overlapping synthetic peptide, LAGE-1 positions 104–121; immunodominant epitope (LVRRILSRDAAPLPRPGA; UniProt O75638 104-121, looked up, fragment)”, in assay [1], the “patients with peptide-specific spontaneous CD4^+ T cells” value is 10 out of 16. Moreover, the “Th1/Th2 Spontaneous Response Test” value in assay [1] (patient MP1) is reported as “Th1/Th2 (213, 79)”; in assay [1] (patient MP2), “Th2 (0, 110)”; in assay [1] (patient MP3), “Th1 (130, 0)”; in assay [1] (patient MP5), “Th1/Th2 (505, 80)”; in assay [1] (patient MP6) it was “Th1/Th2 (351, 185)”; in assay [1] (patient MP7), “Th2 (0, 543)”. The “Th1/Th2 Spontaneous Response Test” value in assay [1] (patient MP8) is given as “Th1/Th2 (341, 221)”; in assay [1] (patient MP9) it was “Th1/Th2 (205, 65)”; in assay [1] (patient MP12), “Th1 (270, 0)”; in assay [1] (patient MP14), “Th1 (400, 0)”. The “Number of IFN-γ–producing CD4^+ T cells” value in assay [1] (patient MP1) is listed as 213 per 10^5 CD4^+ T cells; in assay [1] (patient MP2) it was 0 per 10^5 CD4^+ T cells; in assay [1] (patient MP3), 130 per 10^5 CD4^+ T cells; in assay [1] (patient MP5), 505 per 10^5 CD4^+ T cells; in assay [1] (patient MP6) it was 351 per 10^5 CD4^+ T cells; in assay [1] (patient MP7), 0 per 10^5 CD4^+ T cells. The “Number of IFN-γ–producing CD4^+ T cells” value is 341 per 10^5 CD4^+ T cells in assay [1] (patient MP8), 205 per 10^5 CD4^+ T cells in assay [1] (patient MP9), 270 per 10^5 CD4^+ T cells in assay [1] (patient MP12) and 400 per 10^5 CD4^+ T cells in assay [1] (patient MP14). Moreover, the “number of IL-5–producing CD4^+ T cells” value in assay [1] (patient MP1) is given as 79 per 10^5 CD4^+ T cells; in assay [1] (patient MP2), 110 per 10^5 CD4^+ T cells; in assay [1] (patient MP3), 0 per 10^5 CD4^+ T cells; in assay [1] (patient MP5), 80 per 10^5 CD4^+ T cells; in assay [1] (patient MP6) it was 185 per 10^5 CD4^+ T cells; in assay [1] (patient MP7) it was 543 per 10^5 CD4^+ T cells. For the same substance, the “number of IL-5–producing CD4^+ T cells” value in assay [1] (patient MP8) stood at 221 per 10^5 CD4^+ T cells; in assay [1] (patient MP9), 65 per 10^5 CD4^+ T cells; in assay [1] (patient MP12), 0 per 10^5 CD4^+ T cells; in assay [1] (patient MP14), 0 per 10^5 CD4^+ T cells.

For the substance “LAGE-1b118–135: 18-aa overlapping synthetic peptide, LAGE-1b positions 118–135; immunodominant epitope (RPGAVLKDFTVSGNLLFM; LAGE-1b; UniProt O75638 118-135, looked up, fragment)”, the “patients with peptide-specific spontaneous CD4^+ T cells” value in assay [1] is given as 9 out of 16.

Take “HIVpol711–725: irrelevant HIV-derived control peptide in ICS [reference compound]”: in assay [1] (setting [4]), the “mean value of IFN-γ–producing CD4^+ T cells” value is given as 25 per 10^5 CD4^+ T cells and the “mean value of IL-5–producing CD4^+ T cells” value turned out to be 22 per 10^5 CD4^+ T cells.

On to “LAGE-1b188–210: overlapping synthetic peptide, LAGE-1b positions 188–210 (PEGAQGDGCRGVAFNVMFSAPHI; LAGE-1b; UniProt O75638 188-210, looked up, fragment)”, for which, in assay [2], the “number of patients with high titers of LAGE-1b Abs recognizing the peptide” value is 4.

In the case of “NY-ESO-1_104–121: NY-ESO-1 peptide overlapping the LAGE-1_104–121 sequence, control (LARRSLAQDAPPLPVPGV; UniProt P78358 104-121, looked up, fragment)”, the “recognition of peptide by LAGE-1_104–121–specific CD4^+ T cell clone 116/12” value in assay [3] is “did not recognize”.

For the origin of these results see PMC3901358 (Journal of immunology (Baltimore, Md. : 1950), 2010).
